Reference: ChEMBL document CHEMBL5058577, “EUbOPEN Chemogenomics Library 2 (Multiplex)” (2022)

Test system: HEK-293T
Experiment: Multiplex assay against HEK293T
Type: toxicity, cell-based
Details: human
Method in brief: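 Phenotypes for tubulin, mitochondrial mass and membrane permeability are expressed as per cents of healthy-nucleus cells. Cells were stained live at seeding with Hoechst33342, BioTracker Green Microtubule Cytoskeleton Dye, MitoTracker Red and Annexin V Alexa Fluor 680, then imaged after compound addition on a CQ1 microscope at 37°C and 5% CO2. Machine-learning gating in CellPathfinder separated Hoechst high-intensity objects from normal cells, divided normal cells by nuclear state (healthy, pyknosed, fragmented) and divided pyknosed cells into mitotic or apoptotic.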

[1] = 12 h, 1 µM, compound concentration 1 uM, replicate 1
[2] = 12 h, 1 µM, compound concentration 1 uM, replicate 2
[3] = 12 h, 10 µM, compound concentration 10 uM, replicate 1
[4] = 12 h, 10 µM, compound concentration 10 uM, replicate 2
[5] = 24 h, 1 µM, compound concentration 1 uM, replicate 1
[6] = 24 h, 1 µM, compound concentration 1 uM, replicate 2
[7] = 24 h, 10 µM, compound concentration 10 uM, replicate 1
[8] = 24 h, 10 µM, compound concentration 10 uM, replicate 2
[9] = 48 h, 1 µM, compound concentration 1 uM, replicate 1
[10] = 48 h, 1 µM, compound concentration 1 uM, replicate 2
[11] = 48 h, 10 µM, compound concentration 10 uM, replicate 1
[12] = 48 h, 10 µM, compound concentration 10 uM, replicate 2

For CSc1ccccc1N1CCN(CCCCCC(=O)NC2CCCc3ccccc32)CC1.Cl (configuration not stated), the “Population Apoptotic (%)” value [1] was 45%, the “Population Fragmented Nuclei (%)” value [1] was 6% and the “Population Healthy Nuclei (%)” value [1] was 74%. For the same compound, the “Population Hoechst High Intensity Objects (%)” value [1] was 8%, the “Population Membrane Permeable-Phenotype (%)” value [1] was 0% and the “Population Mitochondria Different-Phenotype (%)” value [1] was 68%. The “Population Mitotic Cells (%)” value [1] was 54%, the “Population Normal (%)” value [1] was 91% and the “Population Pyknosed Nuclei (%)” value [1] was 18%. The “Population Tubulin-Different-Phenotype (%)” value [1] was 59%, the “Total Cell Count” value [1] was 391 and the “Population Hoechst High Intensity Objects (%)” value [2] was 12%. The “Population Mitochondria Different-Phenotype (%)” value [2] was 75%, the “Population Normal (%)” value [2] was 87% and the “Population Pyknosed Nuclei (%)” value [2] was 19%. The “Population Tubulin-Different-Phenotype (%)” value [2] was 43%, the “Total Cell Count” value [2] was 322 and the “Population Apoptotic (%)” value [3] was 80%. The “Population Fragmented Nuclei (%)” value [3] was 8%, the “Population Healthy Nuclei (%)” value [3] was 68% and the “Population Hoechst High Intensity Objects (%)” value [3] was 15%. The “Population Membrane Permeable-Phenotype (%)” value [3] was 0%, the “Population Mitochondria Different-Phenotype (%)” value [3] was 97% and the “Population Mitotic Cells (%)” value [3] was 20%. The “Population Normal (%)” value [3] was 84%, the “Population Pyknosed Nuclei (%)” value [3] was 22% and the “Population Tubulin-Different-Phenotype (%)” value [3] was 59%. For the same compound, the “Total Cell Count” value [3] was 316, the “Population Apoptotic (%)” value [4] was 79% and the “Population Fragmented Nuclei (%)” value [4] was 5%. The “Population Healthy Nuclei (%)” value [4] was 74%, the “Population Hoechst High Intensity Objects (%)” value [4] was 16% and the “Population Normal (%)” value [4] was 83%. The “Population Pyknosed Nuclei (%)” value [4] was 19%, the “Population Tubulin-Different-Phenotype (%)” value [4] was 65% and the “Total Cell Count” value [4] was 304. For the same compound, the “Population Apoptotic (%)” value [5] was 36%, the “Population Fragmented Nuclei (%)” value [5] was 8% and the “Population Healthy Nuclei (%)” value [5] was 79%. The “Population Hoechst High Intensity Objects (%)” value [5] was 4%, the “Population Membrane Permeable-Phenotype (%)” value [5] was 0% and the “Population Mitochondria Different-Phenotype (%)” value [5] was 50%. For the same compound, the “Population Mitotic Cells (%)” value [5] was 63%, the “Population Normal (%)” value [5] was 95% and the “Population Pyknosed Nuclei (%)” value [5] was 11%. For the same compound, the “Population Tubulin-Different-Phenotype (%)” value [5] was 41%, the “Total Cell Count” value [5] was 508 and the “Population Apoptotic (%)” value [6] was 41%. For the same compound, the “Population Healthy Nuclei (%)” value [6] was 75%, the “Population Hoechst High Intensity Objects (%)” value [6] was 7% and the “Population Mitochondria Different-Phenotype (%)” value [6] was 70%. The “Population Mitotic Cells (%)” value [6] was 58%, the “Population Normal (%)” value [6] was 92% and the “Population Pyknosed Nuclei (%)” value [6] was 16%. For the same compound, the “Population Tubulin-Different-Phenotype (%)” value [6] was 44%, the “Total Cell Count” value [6] was 356 and the “Population Apoptotic (%)” value [7] was 75%. For the same compound, the “Population Fragmented Nuclei (%)” value [7] was 5%, the “Population Healthy Nuclei (%)” value [7] was 70% and the “Population Hoechst High Intensity Objects (%)” value [7] was 21%. For the same compound, the “Population Membrane Permeable-Phenotype (%)” value [7] was 0%, the “Population Mitochondria Different-Phenotype (%)” value [7] was 98% and the “Population Mitotic Cells (%)” value [7] was 24%. The “Population Normal (%)” value [7] was 78%, the “Population Pyknosed Nuclei (%)” value [7] was 23% and the “Population Tubulin-Different-Phenotype (%)” value [7] was 53%. For the same compound, the “Total Cell Count” value [7] was 303, the “Population Apoptotic (%)” value [8] was 69% and the “Population Fragmented Nuclei (%)” value [8] was 7%. For the same compound, the “Population Healthy Nuclei (%)” value [8] was 73%, the “Population Hoechst High Intensity Objects (%)” value [8] was 20% and the “Population Mitochondria Different-Phenotype (%)” value [8] was 97%. The “Population Mitotic Cells (%)” value [8] was 30%, the “Population Normal (%)” value [8] was 79% and the “Population Pyknosed Nuclei (%)” value [8] was 18%. For the same compound, the “Population Tubulin-Different-Phenotype (%)” value [8] was 48%, the “Total Cell Count” value [8] was 315 and the “Population Apoptotic (%)” value [9] was 32%. For the same compound, the “Population Fragmented Nuclei (%)” value [9] was 10%, the “Population Healthy Nuclei (%)” value [9] was 78% and the “Population Hoechst High Intensity Objects (%)” value [9] was 4%. The “Population Membrane Permeable-Phenotype (%)” value [9] was 0%, the “Population Mitochondria Different-Phenotype (%)” value [9] was 39% and the “Population Mitotic Cells (%)” value [9] was 67%. For the same compound, the “Population Normal (%)” value [9] was 95%, the “Population Pyknosed Nuclei (%)” value [9] was 10% and the “Population Tubulin-Different-Phenotype (%)” value [9] was 27%. For the same compound, the “Total Cell Count” value [9] was 747, the “Population Apoptotic (%)” value [10] was 45% and the “Population Healthy Nuclei (%)” value [10] was 76%. For the same compound, the “Population Hoechst High Intensity Objects (%)” value [10] was 6%, the “Population Mitochondria Different-Phenotype (%)” value [10] was 59% and the “Population Mitotic Cells (%)” value [10] was 54%. The “Population Normal (%)” value [10] was 93%, the “Population Pyknosed Nuclei (%)” value [10] was 13% and the “Population Tubulin-Different-Phenotype (%)” value [10] was 31%. For the same compound, the “Total Cell Count” value [10] was 471, the “Population Apoptotic (%)” value [11] was 76% and the “Population Fragmented Nuclei (%)” value [11] was 11%. For the same compound, the “Population Healthy Nuclei (%)” value [11] was 73%, the “Population Hoechst High Intensity Objects (%)” value [11] was 28% and the “Population Membrane Permeable-Phenotype (%)” value [11] was 0%. For the same compound, the “Population Mitochondria Different-Phenotype (%)” value [11] was 97%, the “Population Mitotic Cells (%)” value [11] was 23% and the “Population Normal (%)” value [11] was 71%. The “Population Pyknosed Nuclei (%)” value [11] was 14%, the “Population Tubulin-Different-Phenotype (%)” value [11] was 67% and the “Total Cell Count” value [11] was 365. For the same compound, the “Population Apoptotic (%)” value [12] was 56%, the “Population Fragmented Nuclei (%)” value [12] was 13% and the “Population Hoechst High Intensity Objects (%)” value [12] was 18%. For the same compound, the “Population Mitochondria Different-Phenotype (%)” value [12] was 93%, the “Population Mitotic Cells (%)” value [12] was 43% and the “Population Normal (%)” value [12] was 81%. The “Population Pyknosed Nuclei (%)” value [12] was 13%, the “Population Tubulin-Different-Phenotype (%)” value [12] was 56% and the “Total Cell Count” value [12] was 385.
